Assay results gathered from unrelated publications.
Compare with care: the assays were run in different laboratories.
Effect on: cell growth or viability

| SMILES | cell line | test | setting | measurement | value |
| --- | --- | --- | --- | --- | --- |
| CC(C)(C)CC(C)(C)Nc1c(-c2ccccc2)nc2ncccn12 | MCF7 | MTT | 25 µM, 48 h | viability | 44.9% |
| C[C@@H]1[C@H](O)[C@@H](C)/C=C/C=C/C=C/C=C/C=C/C=C/C=C/[C@H](O[C@@H]2O[C@H](C)[C@@H](O)[C@H](N)[C@@H]2O)C[C@@H]2O[C@](O)(C[C@@H](O)C[C@@H](O)[C@H](O)CC[C@@H](O)C[C@@H](O)CC(=O)O[C@H]1C)C[C@H](O)[C@H]2C(=O)O | THP-1 | MTT | 72 h | CC50 | 3.6 µM |
| C=C(C)[C@H](CC=C(C)C)Cc1c(O)cc(O)c2c1O[C@H](c1ccc(O)cc1O)CC2=O | MCF7 | MTT | 48 h | IC50 | 19.2 µM |
| c1cc(CN2CCCNCCNCCCNCC2)ccc1CN1CCCNCCNCCCNCC1 | TZM-bl |  |  | CC50 | > 1 µM |
| CC[C@H](C)C(=O)O[C@H]1C[C@@H](C)C=C2C=C[C@H](C)[C@H](CC[C@@H]3C[C@@H](O)CC(=O)O3)[C@H]21 | SW-620 | SRB | 72 h | IC50 | 0.08 µM |
| CC(=O)O[C@@H]1c2c(ccc3ccc(=O)oc23)OC(C)(C)[C@@H]1OC(=O)C1(C)OC1C (stereo partly drawn) | HEp-2 | WST-1 |  | IC50 | 36.4 µM |
| C=C1C(=O)O[C@H]2[C@H]1CC/C(C)=C/CC[C@@]1(C)O[C@@H]21 | THP-1 | ATP luminescence | 17 h | IC50 | 8.89 µM |
| COC(=O)[C@]1(O)C[C@@H](O)[C@@H](O)[C@H](OC(=O)/C=C/c2ccc(O)c(O)c2)C1 | HEp-2 | WST-1 |  | IC50 | 21.2 µM |
| C[C@H]1[C@H](C)CC[C@]2(C(=O)O)CC[C@]3(C)C(=CC[C@@H]4[C@@]5(C)CC[C@H](O)C(C)(C)[C@@H]5CC[C@]43C)[C@H]12 | WS1 |  | 48 h | IC50 | 14 µM |
| OC[C@@H]1[C@@H](O)[C@H](O)[C@@H](O)CN1CC/C=C/CCOc1cc(F)ccc1F | MDBK | MTT |  | CC50 | > 500 µM |
| CC(=O)OC1c2c(ccc3ccc(=O)oc23)OC(C)(C)C1OC(=O)C(C)(O)C(C)O (stereo not drawn) | MCF7 | WST-1 |  | IC50 | 6.1 µM |
| O=[N+]([O-])c1ccc(-c2nc3cccc(O)c3[nH]2)o1 | HEp-2 | resazurin | 72 h | CC50 | 31.6 µM |
| C[C@@H]1O[C@@H](OC[C@H]2O[C@@H](Oc3c(-c4ccc(O)c(O)c4)oc4cc(O)cc(O)c4c3=O)[C@H](O)[C@@H](O)[C@@H]2O)[C@H](O)[C@H](O)[C@H]1O | TZM-bl | MTT | 48 h | CC50 | > 250 µg/mL |
| Cc1cccc2nc(-c3ccc([N+](=O)[O-])o3)[nH]c12 | HEp-2 | resazurin | 72 h | CC50 | 1.7 µM |
| CC1(C)CC[C@]2(C)CC[C@]3(C)[C@H]4CC=C5[C@@H](CC[C@H](O)C5(C)C)[C@]4(C)CC[C@@]3(C)[C@@H]2C1 | HEp-2 | WST-1 |  | IC50 | 48.1 µM |
